From ChEMBL document CHEMBL1124818, “Synthesis and cardiac electrophysiological activity of aryl-substituted derivatives of the class III antiarrhythmic agent sematilide. Potential class I/III agents” (J Med Chem, 1990)
Several values for one entry are separate records, joined by “and”; a condition that tells them apart may be missing. Identical values can stand only once.

Tests used:
[1] = Percent change from control value for Vmax at 1 uM of the compound
Summary of the method: (§1)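 Microelectrode recording in Purkinje fibers; maximal depolarization rate (Vmax) measured at each test concentration, given as percent change from control, mean ± SEM; n per concentration may differ from APD experiments.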

Canis familiaris [2] = species: Canis familiaris; assay: Duration of action potential was determined in vitro in Canine Purkinje fibers at 10 uM concentration; assay type: functional, Canis lupus familiaris, Purkinje fiber
Summary of the method: (§2)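 Microelectrode recording in Purkinje fibers; action potential duration at 95% repolarization measured at each test concentration and expressed as percent change from control, mean ± SEM over the stated number of experiments.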

[3] = Percent change from control value for Vmax at 10 uM of the compound; summary of the method: as §1
[4] = Percent change from control value for Vmax at 30 uM of the compound; summary of the method: as §1
Cavia porcellus [5] = assay: Percent change in the mean time to first Ouabain-induced arrhythmia was determined in Guinea pig at a dose of 10 mg/kg; assay type: functional
Summary of the method: (§3)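 Anesthetized guinea pigs, tracheal cannulation with room-air respiration, right jugular cannulated; 5 min equilibration, test agent intravenous, then 10 min later ouabain 40 μg/kg iv bolus plus 10 μg/kg/min infusion until arrhythmia. Percent change in mean time to first arrhythmia (n = 4-6) versus vehicle control (n = 3-4).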

Canis familiaris [6] = species: Canis familiaris; assay: Duration of action potential was determined in vitro in Canine Purkinje fibers at 30 uM concentration; assay type: functional, Canis lupus familiaris, Purkinje fiber; summary of the method: as §2
[7] = Percent change from control value for Vmax at 0.1 uM of the compound; summary of the method: as §1
Canis familiaris [8] = species: Canis familiaris; assay: Duration of action potential was determined in vitro in Canine Purkinje fibers at 0.1 uM concentration; assay type: functional, Canis lupus familiaris, Purkinje fiber; summary of the method: as §2
Canis familiaris [9] = species: Canis familiaris; assay: Duration of action potential was determined in vitro in Canine Purkinje fibers at 1 uM concentration; assay type: functional, Canis lupus familiaris, Purkinje fiber; summary of the method: as §2
Canis familiaris [10] = species: Canis familiaris; assay: Duration of action potential in vitro against Canine Purkinje fibers, at 10 uM concentration.; assay type: functional, Canis lupus familiaris, Purkinje fiber; summary of the method: as §2
Canis familiaris [11] = species: Canis familiaris; assay: Duration of action potential in vitro against Canine Purkinje fibers, at 100 uM concentration.; assay type: functional, Canis lupus familiaris, Purkinje fiber; summary of the method: as §2
[12] = Percent change from control value for Vmax at 1 uM of the compound.; summary of the method: as §1
Canis familiaris [13] = species: Canis familiaris; assay: Duration of action potential in vitro against Canine Purkinje fibers; at 1 uM concentration; assay type: functional, Canis lupus familiaris, Purkinje fiber; summary of the method: as §2
Canis familiaris [14] = species: Canis familiaris; assay: Duration of action potential was determined in vitro in Canine Purkinje fibers at 0.1 uM concentration.; assay type: functional, Canis lupus familiaris, Purkinje fiber; summary of the method: as §2
Canis familiaris [15] = species: Canis familiaris; assay: Duration of action potential in vitro against Canine Purkinje fibers, at 30 uM concentration.; assay type: functional, Canis lupus familiaris, Purkinje fiber; summary of the method: as §2
Canis familiaris [16] = species: Canis familiaris; assay: Duration of action potential in vitro against Canine Purkinje fibers, at 3 uM concentration.; assay type: functional, Canis lupus familiaris, Purkinje fiber; summary of the method: as §2
[17] = Percent change from control value for Vmax at 100 uM of the compound.; summary of the method: as §1
[18] = Percent change from control value for Vmax at 0.1 uM of the compound.; summary of the method: as §1
[19] = Percent change from control value for Vmax at 10 uM of the compound.; summary of the method: as §1
Canis familiaris [20] = assay: Antiarrhythmic efficacy in vivo against PES model; assay type: functional; conditions: Canis lupus familiaris, Heart
Summary of the method: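 Conscious dogs 3-8 days after occlusion/reperfusion infarction (Karagueuzian method); programmed electrical stimulation induced two control arrhythmias before dosing, VF ended by DC countershock and sustained VT by burst pacing. After intravenous drug, reinduction attempted; efficacy counted when SVT/VF not inducible; per-dog effective dose recorded, non-responders to cumulative 10 mg/kg unless noted.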

Canis familiaris [21] = assay: Antiarrhythmic efficacy in vivo against Harris model; assay type: functional; conditions: Canis lupus familiaris, Heart
Summary of the method: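 Conscious dogs studied 24 h after two-stage coronary occlusion infarction (Harris method), when ectopy exceeds 75%; test agent given intravenously. Efficacy counted as >30% decrease in ectopy; per-dog effective dose recorded, non-responders given cumulative 10 mg/kg unless otherwise noted.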

Canis familiaris [22] = species: Canis familiaris; assay: Duration of action potential was determined in vitro in Canine Purkinje fibers at 10 uM concentration.; assay type: functional, Canis lupus familiaris, Purkinje fiber; summary of the method: as §2
Canis familiaris [23] = species: Canis familiaris; assay: Duration of action potential was determined in vitro in Canine Purkinje fibers at 30 uM concentration.; assay type: functional, Canis lupus familiaris, Purkinje fiber; summary of the method: as §2
Canis familiaris [24] = species: Canis familiaris; assay: Duration of action potential was determined in vitro in Canine Purkinje fibers at 1 uM concentration.; assay type: functional, Canis lupus familiaris, Purkinje fiber; summary of the method: as §2
[25] = Percent change from control value for Vmax at 30 uM of the compound.; summary of the method: as §1
Canis familiaris [26] = species: Canis familiaris; assay: Duration of action potential was determined in vitro in Canine Purkinje fibers at 100 uM concentration.; assay type: functional, Canis lupus familiaris, Purkinje fiber; summary of the method: as §2
Canis familiaris [27] = species: Canis familiaris; assay: Duration of action potential in vitro against Canine Purkinje fibers; at 100 uM concentration.; assay type: functional, Canis lupus familiaris, Purkinje fiber; summary of the method: as §2
Canis familiaris [28] = species: Canis familiaris; assay: Duration of action potential in vitro against Canine Purkinje fibers; at 10 uM concentration.; assay type: functional, Canis lupus familiaris, Purkinje fiber; summary of the method: as §2
Cavia porcellus [29] = assay: Percent change in the mean time to first Ouabain-induced arrhythmia was determined in Guinea pig at a dose of 3 mg/kg; assay type: functional; summary of the method: as §3
[30] = Percent change from control value for Vmax at 3 uM of the compound.; summary of the method: as §1
Canis familiaris [31] = species: Canis familiaris; assay: Duration of action potential in vitro against Canine Purkinje fibers; at 3 uM concentration; assay type: functional, Canis lupus familiaris, Purkinje fiber; summary of the method: as §2
Cavia porcellus [32] = assay: Percent change in the mean time to first Ouabain-induced arrhythmia was determined in Guinea pig at 10 mg/kg dose; assay type: functional; summary of the method: as §3
Canis familiaris [33] = species: Canis familiaris; assay: Duration of action potential in vitro against Canine Purkinje fibers; at 30 uM concentration.; assay type: functional, Canis lupus familiaris, Purkinje fiber; summary of the method: as §2

Compound	Delta Vmax [12]	Delta Vmax [18]	Delta Vmax [19]	Delta Vmax [25]	Change (Cavia porcellus [5]; dose 10 mg/kg)	Delta APD95 (Canis familiaris [13])	Delta APD95 (Canis familiaris [14])	ED50 (Canis familiaris [20])	Delta APD95 (Canis familiaris [22])	Delta APD95 (Canis familiaris [23])	Delta APD95 (Canis familiaris [24])	also measured
CCN(CC)CCN(C(=O)c1ccc(NS(C)(=O)=O)cc1)c1ccc(NS(C)(=O)=O)cc1	–	–	–	–	22%	–	–	–	–	–	–	Delta Vmax [1]: -2%; Delta APD95 (Canis familiaris [2]): 30%; Delta Vmax [3]: -3%; Delta Vmax [4]: -6%; Delta APD95 (Canis familiaris [6]): 40%; Delta Vmax [7]: -4%; Delta APD95 (Canis familiaris [8]): 7%; Delta APD95 (Canis familiaris [9]): 10%
CCN(CC)CC(NC(=O)c1ccc(NS(C)(=O)=O)cc1)c1cccc2ccccc12 (stereo not given)	-20%	-3%	–	–	–	10%	14%	1 mg/kg	–	–	–	Delta APD95 (Canis familiaris [10]): -14%; Change (Cavia porcellus [5]; dose 3 mg/kg, in the assay text read “3 mg/kg” for “10 mg/kg”): 70%; ED50 (Canis familiaris [21]): 2 mg/kg
CCN(CC)CCN(C(=O)c1ccc(NS(C)(=O)=O)cc1)c1ccc(OC)cc1.O=C(O)/C=C/C(=O)O	-3%	0%	-3%	-8%	15%	–	8%	–	82%	66%	35%	–
CCN(CC)CCN(C(=O)c1ccc(NS(C)(=O)=O)cc1)c1cccc2ccccc12.Cl	-5%	2%	-13%	-16%	-25%	51%	10%	1 mg/kg	–	–	–	Delta APD95 (Canis familiaris [27]): 26%; Delta APD95 (Canis familiaris [28]): 64% and 37%; Delta Vmax [17]: -42%; Change (Cavia porcellus [29]): 8%
CCN(CC)C(CNC(=O)c1ccc(NS(C)(=O)=O)cc1)c1ccccc1 (stereo not given)	-4%	-4%	-12%	-15%	-13%	40%	11%	–	–	–	–	Delta APD95 (Canis familiaris [10]): 46%; Delta APD95 (Canis familiaris [15]): 52%
O=C(NCC1CCCCN1)c1cc(OCC(F)(F)F)ccc1OCC(F)(F)F (stereo not given) [FLECAINIDE]	-6%	2%	-30%	–	–	-15%	-3%	1 mg/kg	–	–	–	Delta Vmax [30]: -11%; Delta APD95 (Canis familiaris [28]): -47%; ED50 (Canis familiaris [21]): 1 mg/kg; Delta APD95 (Canis familiaris [31]): -35%; Change (Cavia porcellus [29]): 51%
C=C[C@H]1CN2CC[C@H]1C[C@@H]2[C@@H](O)c1ccnc2ccc(OC)cc12 [QUINIDINE]	-1%	0%	–	-23%	–	–	2%	1 mg/kg	-4%	-17%	4%	Delta APD95 (Canis familiaris [26]): -14%; ED50 (Canis familiaris [21]): 10 mg/kg; Change (Cavia porcellus [32]): 28%
CCN(CC)CCN(C(=O)c1ccc(NS(C)(=O)=O)cc1)c1ccc(Cl)cc1	2%	3%	-8%	-20%	18%	–	9%	–	64%	60%	34%	–
CCN(CC)C(CNC(=O)c1ccc(NS(C)(=O)=O)cc1)c1cccc2ccccc12 (stereo not given)	-2%	1%	-4%	-7%	0%	29%	4%	–	–	–	–	Delta APD95 (Canis familiaris [10]): 34%; Delta APD95 (Canis familiaris [15]): 29%

More lines, main results first:

Delta Vmax [12]	Delta Vmax [18]	Delta Vmax [19]	Delta Vmax [25]	Compound	Change (Cavia porcellus [5]; dose 10 mg/kg)	Delta APD95 (Canis familiaris [13])	Delta APD95 (Canis familiaris [14])	ED50 (Canis familiaris [20])	Delta APD95 (Canis familiaris [22])	Delta APD95 (Canis familiaris [23])	Delta APD95 (Canis familiaris [24])	also measured
0%	2%	0%	–	CCN(CC)CCNC(=O)c1ccc(NS(C)(=O)=O)cc1 [SEMATILIDE]	–	6%	0%	1 mg/kg	–	–	–	Delta APD95 (Canis familiaris [10]): 33%; Delta APD95 (Canis familiaris [11]): 66%; Delta APD95 (Canis familiaris [15]): 51%; Delta APD95 (Canis familiaris [16]): 14%; Delta Vmax [17]: 0%
-3%	-4%	-12%	-20%	CCN(CC)CCN(C(=O)c1ccc(NS(C)(=O)=O)cc1)c1ccccc1.Cl	-9%	–	4%	–	52%	38%	18%	Delta APD95 (Canis familiaris [26]): 45%; Delta Vmax [17]: -39%
-2%	-4%	-3%	-6%	CCN(CC)CCN(C(=O)c1ccc(NS(C)(=O)=O)cc1)c1c(C)cccc1C.Cl	-8%	–	7%	–	30%	40%	10%	–
2%	–	1%	–	CCN(CC)CC(=O)Nc1c(C)cccc1C [LIDOCAINE]	30%	–	–	–	-25%	–	-7%	–
1%	–	-11%	–	CCN(CC)CCN(C(=O)c1ccc(NS(C)(=O)=O)cc1)c1c(C(C)C)cccc1C(C)C.Cl	–	–	–	1 mg/kg	22%	–	21%	ED50 (Canis familiaris [21]): 10 mg/kg; Change (Cavia porcellus [29]): 22%
-2%	6%	-13%	-34%	CCN(CC)CC(NC(=O)c1ccc(NS(C)(=O)=O)cc1)c1ccccc1.Cl (stereo not given)	61%	21%	4%	–	–	–	–	Delta APD95 (Canis familiaris [27]): -20%; Delta APD95 (Canis familiaris [28]): -2%; Delta Vmax [17]: -76%; Delta APD95 (Canis familiaris [33]): -12%
8%	5%	4%	-6%	CCc1ccc(N(CCN(CC)CC)C(=O)c2ccc(NS(C)(=O)=O)cc2)cc1.Cl	20%	–	12%	–	70%	62%	51%	–
